Source: ChEMBL document CHEMBL5724801, “EUbOPEN Chemogenomics Library - Multiplex” (2024)
Values joined by “and” are separate entries in the source; they are usually repeats but may differ in a detail not shown here. Identical values can stand only once.

Legend:
Fibroblast = test: Multiplex assay against human fibroblast; type: toxicity, cell-based
Procedure, shortened: (§1)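 On a CQ1 microscope at 37°C and 5% CO2, live cells were imaged after compound addition. They had been stained at seeding with Hoechst33342, BioTracker Green Microtubule Cytoskeleton Dye, MitoTracker Red and Annexin V Alexa Fluor 680. CellPathfinder machine-learning gating assigned cells to Hoechst high-intensity objects or normal cells, normal cells to healthy, pyknosed or fragmented nuclei, and pyknosed cells to mitotic or apoptotic. Tubulin, mitochondrial-mass and membrane-permeability phenotypes are per cents of healthy-nucleus cells.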

HEK-293T = test: Multiplex assay against HEK293T; type: toxicity, cell-based; conditions: human; procedure, shortened: as §1
[1] = 12 h, 1 µM, compound concentration 1 uM
[2] = 12 h, 10 µM, compound concentration 10 uM
[3] = 24 h, 1 µM, compound concentration 1 uM
[4] = 24 h, 10 µM, compound concentration 10 uM
[5] = 48 h, 1 µM, compound concentration 1 uM
[6] = 48 h, 10 µM, compound concentration 10 uM

Compound: COc1cc(NC(=O)CCN2CCC(OC(=O)Nc3ccccc3-c3ccccc3)CC2)c(Cl)cc1CNC[C@H](O)c1ccc(O)c2[nH]c(=O)ccc12 [BATEFENTEROL]
- Population Apoptotic (%) (Fibroblast; [1]): 53% and 37%
- Population Fragmented Nuclei (%) (Fibroblast; [1]): 25%
- Population Healthy Nuclei (%) (Fibroblast; [1]): 58% and 54%
- Population Hoechst High Intensity Objects (%) (Fibroblast; [1]): 2% and 3%
- Population Membrane Permeable-Phenotype (%) (Fibroblast; [1]): 0% and 3%
- Population Mitochondria Different-Phenotype (%) (Fibroblast; [1]): 13% and 7%
- Population Mitotic Cells (%) (Fibroblast; [1]): 46% and 62%
- Population Normal (%) (Fibroblast; [1]): 97% and 96%
- Population Pyknosed Nuclei (%) (Fibroblast; [1]): 15% and 20%
- Population Tubulin-Different-Phenotype (%) (Fibroblast; [1]): 42% and 50%
- Total Cell Count (Fibroblast; [1]): 181 and 124
- Population Apoptotic (%) (Fibroblast; [2]): 46% and 41%
- Population Fragmented Nuclei (%) (Fibroblast; [2]): 24% and 44%
- Population Healthy Nuclei (%) (Fibroblast; [2]): 59% and 41%
- Population Hoechst High Intensity Objects (%) (Fibroblast; [2]): 2%
- Population Membrane Permeable-Phenotype (%) (Fibroblast; [2]): 0% and 1%
- Population Mitochondria Different-Phenotype (%) (Fibroblast; [2]): 22% and 23%
- Population Mitotic Cells (%) (Fibroblast; [2]): 53% and 58%
- Population Normal (%) (Fibroblast; [2]): 97%
- Population Pyknosed Nuclei (%) (Fibroblast; [2]): 16% and 13%
- Population Tubulin-Different-Phenotype (%) (Fibroblast; [2]): 63% and 84%
- Total Cell Count (Fibroblast; [2]): 199 and 128
- Population Apoptotic (%) (Fibroblast; [3]): 55% and 50%
- Population Fragmented Nuclei (%) (Fibroblast; [3]): 21% and 26%
- Population Healthy Nuclei (%) (Fibroblast; [3]): 62% and 59%
- Population Hoechst High Intensity Objects (%) (Fibroblast; [3]): 1% and 2%
- Population Membrane Permeable-Phenotype (%) (Fibroblast; [3]): 0% and 3%
- Population Mitochondria Different-Phenotype (%) (Fibroblast; [3]): 7% and 10%
- Population Mitotic Cells (%) (Fibroblast; [3]): 44% and 50%
- Population Normal (%) (Fibroblast; [3]): 98% and 97%
- Population Pyknosed Nuclei (%) (Fibroblast; [3]): 15% and 14%
- Population Tubulin-Different-Phenotype (%) (Fibroblast; [3]): 39% and 57%
- Total Cell Count (Fibroblast; [3]): 174 and 131
- Population Apoptotic (%) (Fibroblast; [4]): 51% and 81%
- Population Fragmented Nuclei (%) (Fibroblast; [4]): 35% and 46%
- Population Healthy Nuclei (%) (Fibroblast; [4]): 53% and 45%
- Population Hoechst High Intensity Objects (%) (Fibroblast; [4]): 0% and 1%
- Population Membrane Permeable-Phenotype (%) (Fibroblast; [4]): 0% and 1%
- Population Mitochondria Different-Phenotype (%) (Fibroblast; [4]): 34% and 14%
- Population Mitotic Cells (%) (Fibroblast; [4]): 48% and 18%
- Population Normal (%) (Fibroblast; [4]): 99% and 98%
- Population Pyknosed Nuclei (%) (Fibroblast; [4]): 11% and 8%
- Population Tubulin-Different-Phenotype (%) (Fibroblast; [4]): 63% and 80%
- Total Cell Count (Fibroblast; [4]): 247 and 136
- Population Apoptotic (%) (Fibroblast; [5]): 62% and 66%
- Population Fragmented Nuclei (%) (Fibroblast; [5]): 23% and 29%
- Population Healthy Nuclei (%) (Fibroblast; [5]): 54% and 56%
- Population Hoechst High Intensity Objects (%) (Fibroblast; [5]): 3%
- Population Membrane Permeable-Phenotype (%) (Fibroblast; [5]): 0% and 4%
- Population Mitochondria Different-Phenotype (%) (Fibroblast; [5]): 18% and 14%
- Population Mitotic Cells (%) (Fibroblast; [5]): 37% and 33%
- Population Normal (%) (Fibroblast; [5]): 96%
- Population Pyknosed Nuclei (%) (Fibroblast; [5]): 22% and 14%
- Population Tubulin-Different-Phenotype (%) (Fibroblast; [5]): 53% and 70%
- Total Cell Count (Fibroblast; [5]): 185 and 130
- Population Apoptotic (%) (Fibroblast; [6]): 74% and 88%
- Population Fragmented Nuclei (%) (Fibroblast; [6]): 22% and 45%
- Population Healthy Nuclei (%) (Fibroblast; [6]): 54% and 48%
- Population Hoechst High Intensity Objects (%) (Fibroblast; [6]): 1% and 0%
- Population Membrane Permeable-Phenotype (%) (Fibroblast; [6]): 0% and 1%
- Population Mitochondria Different-Phenotype (%) (Fibroblast; [6]): 45% and 15%
- Population Mitotic Cells (%) (Fibroblast; [6]): 25% and 11%
- Population Normal (%) (Fibroblast; [6]): 98% and 99%
- Population Tubulin-Different-Phenotype (%) (Fibroblast; [6]): 77% and 76%
- Total Cell Count (Fibroblast; [6]): 213 and 144
- Population Apoptotic (%) (HEK-293T; [1]): 42% and 47%
- Population Fragmented Nuclei (%) (HEK-293T; [1]): 4% and 3%
- Population Healthy Nuclei (%) (HEK-293T; [1]): 81% and 78%
- Population Hoechst High Intensity Objects (%) (HEK-293T; [1]): 7% and 8%
- Population Membrane Permeable-Phenotype (%) (HEK-293T; [1]): 0%
- Population Mitochondria Different-Phenotype (%) (HEK-293T; [1]): 65% and 84%
- Population Mitotic Cells (%) (HEK-293T; [1]): 57% and 52%
- Population Normal (%) (HEK-293T; [1]): 92% and 91%
- Population Pyknosed Nuclei (%) (HEK-293T; [1]): 14% and 17%
- Population Tubulin-Different-Phenotype (%) (HEK-293T; [1]): 44% and 41%
- Total Cell Count (HEK-293T; [1]): 420 and 285
- Population Apoptotic (%) (HEK-293T; [2]): 100% and 52%
- Population Hoechst High Intensity Objects (%) (HEK-293T; [2]): 31% and 11%
- Population Membrane Permeable-Phenotype (%) (HEK-293T; [2]): 0% and 1%
- Population Normal (%) (HEK-293T; [2]): 68% and 88%
- Population Pyknosed Nuclei (%) (HEK-293T; [2]): 9% and 22%
- Population Apoptotic (%) (HEK-293T; [3]): 44% and 41%
- Population Fragmented Nuclei (%) (HEK-293T; [3]): 9% and 7%
- Population Healthy Nuclei (%) (HEK-293T; [3]): 77% and 82%
- Population Hoechst High Intensity Objects (%) (HEK-293T; [3]): 5% and 8%
- Population Membrane Permeable-Phenotype (%) (HEK-293T; [3]): 0%
- Population Mitochondria Different-Phenotype (%) (HEK-293T; [3]): 59% and 65%
- Population Mitotic Cells (%) (HEK-293T; [3]): 55% and 58%
- Population Normal (%) (HEK-293T; [3]): 94% and 91%
- Population Pyknosed Nuclei (%) (HEK-293T; [3]): 12% and 9%
